Data taken from ChEMBL document CHEMBL6074625, “Thiazolidine-2,4-dione hybrids as dual alpha-amylase and alpha-glucosidase inhibitors: design, synthesis, in vitro and in vivo anti-diabetic evaluation” (RSC Med Chem, 2024).
Activity calls are given as the source filed them. The calls are words filed in the database; no cut-off is given here.

Legend:
[1] = test system: Rattus norvegicus; assay: Antidiabetic activity against streptozotocin-induced Wistar rat assessed as reduction in serum ALP level at 10 mg/kg, po administered for 21 days measured on day 35; conditions: time 35.0 day
[2] = organism: Rattus norvegicus; assay: Anti-diabetic activity against STZ-induced diabetic Wistar rat model assessed as increase beta-cells […] by H and E staining based analysis; type: functional, organism-based
Outline: (§1)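 Pancreas, liver and kidney from STZ-diabetic rats treated as in the in vivo schedule. Sections stained with haematoxylin and eosin and examined by light microscopy at 40× (50 μm scale bar). Islet boundaries, β-cells, central vein, sinusoids, trabeculae, and tubular necrosis or swelling were scored.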

[3] = organism: Rattus norvegicus; assay: Anti-diabetic activity against STZ-induced diabetic Wistar rat model assessed as increase increase in number of neutrophils level; type: functional, organism-based
Outline: (§2)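 STZ-diabetic Wistar rats in six groups (normal, vehicle 0.5% CMC oral, STZ, STZ + test compounds, STZ + pioglitazone); oral treatment started day 14 after STZ on day 1. Markers measured in serum, pancreatic homogenate or whole blood, as named in each line. Groups compared by one-way ANOVA.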

[4] = organism: Rattus norvegicus; assay: Anti-diabetic activity against STZ-induced diabetic Wistar rat model assessed as clear boundaries in pancreatic islet […] by H and E staining based analysis; type: functional, organism-based
Outline: as §1

[5] = test system: Rattus norvegicus; assay: Antidiabetic activity against STZ-induced oxidative stress in Wistar rats model assessed as increase GSH serum level at 10 mg/kg, po administered for 21 days measured on day 35 by absorbance based UV-spectroscopic analysis; type: functional, organism-based; conditions: time 35.0 day
Outline: as §2

[6] = test system: PANC-1; assay: Inhibition of high glucose induced alpha-amylase expressed in human PANC-1 cells assessed as decrease alpha-glucosidase level by measuring minimum fractional index incubated for 23 hrs and measured after 24 hrs by flow cytometric analysis; type: functional, cell-based
[7] = organism: Rattus norvegicus; assay: Anti-diabetic activity against STZ-induced diabetic Wistar rat model assessed as increase increase in number of basophils level; type: functional, organism-based
Outline: as §2

[8] = organism: Rattus norvegicus; assay: Anti-diabetic activity against STZ-induced diabetic Wistar rat model assessed as reduced necrosis in pancreatic tissue […] by H and E staining based analysis; type: functional, organism-based
Outline: as §1

[9] = test system: PANC-1; assay: Antioxidant activity in human PANC-1 cells assessed as decrease in high glucose induced ROS production by measuring minimum fractional index at 5 uM incubated for 24 hrs by DCFDA-staining based flow cytometry analysis; type: functional
Outline: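 PANC-1 cells (1 × 10⁵/well) grown 24 h at 37 °C, 5% CO₂, then pre-treated 1 h with 5 μM compound. Exposed to glucose (stated 10 μM) for 23 h. Stained with 10 μM DCFH-DA for 30 min at 37 °C, rinsed, and ROS read by flow cytometry as DCFDA/FITC mean fluorescence intensity.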

[10] = organism: Rattus norvegicus; assay: Anti-diabetic activity against STZ-induced diabetic Wistar rat model assessed as reduced in swelling […] by H and E staining based analysis; type: functional, organism-based
Outline: as §1

[11] = test system: Rattus norvegicus; assay: Antidiabetic activity against streptozotocin-induced Wistar rat assessed as increase in serum SGPT level at 10 mg/kg, po administered for 21 days measured on day 35; type: functional, organism-based; conditions: time 35.0 day
Outline: as §2

[12] = organism: Rattus norvegicus; assay: Anti-diabetic activity in high glucose induced alpha-amylase expression in fasted STZ-induced diabetic Wistar rat model assessed as alpha-amylase level in pancreas by measuring minimum fractional index incubated for 23 hrs and measured after 24 hrs by flow cytometric analysis (reference value: 2590 + 199.74); type: functional
[13] = organism: Rattus norvegicus; assay: Anti-diabetic activity against STZ-induced diabetic Wistar rat model assessed as increase increase in number of haemoglobin level; type: functional, organism-based
Outline: as §2

[14] = organism: Rattus norvegicus; assay: Anti-diabetic activity against STZ-induced diabetic Wistar rat model assessed as increase in number of trabeculae cells […] by H and E staining based analysis; type: functional, organism-based
Outline: as §1

[15] = organism: Rattus norvegicus; assay: Anti-diabetic activity against STZ-induced diabetic Wistar rat model assessed as alteration in kidney morphology […] by H and E staining based analysis; type: functional, organism-based
Outline: as §1

[16] = test system: Rattus norvegicus; assay: Anti-diabetic activity against STZ-induced diabetic Wistar rat model assessed as decrease in dilatation of central vein at 10 mg/kg, po by H and E staining based analysis
[17] = organism: Rattus norvegicus; assay: Anti-diabetic activity against STZ-induced diabetic Wistar rat model assessed as improvement in pancreas islet morphology […] by H and E staining based analysis; type: functional, organism-based
Outline: as §1

Structure (SMILES) | Activity [1] | Activity [2] | Activity [3] | Activity [4] | Activity [5] | Activity [6] | Activity [7] | Activity [8] | Activity_index [9] | Activity [10] | Activity [11] | Activity index [12] | Activity [13] | Activity [14] | Activity [15] | Activity [16] | Activity [17]
C#CCOc1ccc(/C=C2\SC(=O)N(Cc3cccc([N+](=O)[O-])c3)C2=O)cc1OCC | Active | Active | Active | Active | Active | Dose-dependent-effect | Active | Active | 85.2 | Active | Active | 2250 | Active | Active |  |  | 
C=CCOc1ccc(/C=C2\SC(=O)N(Cc3cccc([N+](=O)[O-])c3)C2=O)cc1OCC | Active |  | Active |  | Active | Dose-dependent-effect | Active |  | 97.6 |  | Active | 676 | Active |  | Active | Active | Active
